Key:
[1] = Antiinflammatory activity in C57BL6/J mouse BV2 cells assessed as inhibition of LPS-induced nitric oxide production after 24 hrs by Griess assay; type: functional, cell-based; settings: BV-2, 24 h
Procedure, shortened: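 Mouse (C57BL6/J) macrophages grown 24 h at 37 °C in RPMI1640, then given 1 μg/mL LPS plus test compounds for a further 24 h at 37 °C. Blank, LPS-only and dexamethasone (10−6 M) wells served as controls. Nitrite in supernatant was read with Griess reagent at 570 nm against a sodium nitrite standard.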

Mus musculus [2] = test: Antiinflammatory activity in ICR mouse assessed as inhibition of croton oil-induced ear edema at 50 mg/ml administered 1 hr prior to croton oil challenge measured after 4 hrs relative to control; type: functional
Procedure, shortened: (§1)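 Male ICR mice (18−20 g, n = 10 per group) received 0.4 mg croton oil in […] acetone on the left ear. Treatment was applied 1 h before the croton oil, and the animals were killed 4 h after it. Edema was taken as the weight difference between 8 mm punches of the treated and untreated ears, expressed as % reduction versus control mice.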

Coxsackievirus B3 = test: Antiviral activity against Coxsackievirus B3 infected in African green monkey Vero cells assessed as inhibition of virus-induced cytopathic effect; type: functional, organism-based; settings: Enterovirus B
Procedure, shortened: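 Vero cells (2.5 × 10^4/well) were plated for 24 h, infected 2 h with 100 TCID50 Coxsackievirus B3 (Nancy), then given compounds at various concentrations until control CPE reached 4+. Run in triplicate, at least three times. IC50 is the concentration inhibiting 50% of CPE (Reed and Muench). SI = TC50/IC50.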

[3] = Cytotoxicity against African green monkey Vero cells assessed as growth inhibition by CPE assay; type: cell-based; settings: chlorocebus sabaeus, read-out: TC50 (the source's name)
Procedure, shortened: (§2)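 Vero or MDCK cells (2.5 × 10^4/well) were seeded and incubated overnight. Medium was then replaced with compounds at various concentrations in triplicate. After a 2-day incubation, cytotoxicity was scored by CPE. TC50 is the concentration inhibiting 50% of cell growth versus controls (Reed and Muench). Values are means of three independent determinations.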

[4] = Selectivity index, ratio of TC50 for African green monkey Vero cells to IC50 for Coxsackievirus B3-induced cytopathic effect in African green monkey Vero cells; type: toxicity, cell-based; settings: read-out: Selectivity Index
Procedure, shortened: (§3)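 Vero cells (2.5 × 10^4 cells/well). TC50: cells incubated overnight, compounds applied in triplicate for 2 days, CPE read, 50% growth inhibition versus controls by Reed and Muench. IC50: cells infected 2 h with 100 TCID50 CVB3 (Nancy), compounds added until control CPE 4+, 50% CPE inhibition by Reed and Muench. SI = TC50/IC50.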

[5] = Cytotoxicity against MDCK cells assessed as growth inhibition by CPE assay; type: cell-based, Canis lupus familiaris; settings: dog, read-out: TC50 (the source's name); procedure, shortened: as §2
[6] = Antiviral activity against Influenza A virus (A/FM/1/47(H1N1)) infected in MDCK cells assessed as inhibition of virus-induced cytopathic effect; type: functional, cell-based, Influenza A virus (A/Fort Monmouth/1/1947(H1N1))
Procedure, shortened: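 MDCK cells (2.5 × 10^4 cells/well) plated 24 h, PBS-washed, infected 2 h with 100 TCID50 influenza A/FM/1/47 (H1N1); compounds at various concentrations added, incubation until control CPE reached 4+. Triplicate, at least three separate runs; IC50 = minimal concentration inhibiting 50% CPE, Reed and Muench method.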

[7] = Selectivity index, ratio of TC50 for MDCK cells to IC50 for Influenza A virus (A/FM/1/47(H1N1))-induced cytopathic effect in MDCK cells; type: toxicity, cell-based; settings: dog, read-out: Selectivity Index
Procedure, shortened: as §3, with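 “MDCK” for “Vero”, “IC50: PBS-washed” for “IC50:”, “influenza A/FM/1/47 (H1N1),” for “CVB3 (Nancy),”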

Mus musculus [8] = test: Antiinflammatory activity in ICR mouse assessed as inhibition of croton oil-induced ear edema at 1 mg/ml administered 1 hr prior to croton oil challenge measured after 4 hrs relative to control; type: functional; procedure, shortened: as §1

## C=C1C(=O)O[C@@H]2C=C(CCC(C)=O)[C@@H](C)CC[C@@H]12
[1]
  IC50: 8.5 µM
Mus musculus [2]
  inhibition (INH): <20%
Coxsackievirus B3
  IC50: 6.4 µM
[3]
  CC50: 19.2 µM
[4]
  selectivity ratio: 3
[5]
  CC50: 19.3 µM
[6]
  IC50: 8.6 µM
[7]
  selectivity ratio: 2.2

## C=C1C(=O)O[C@H]2C[C@H](C)C(CCC(C)=O)=CC[C@H]12
[1]
  IC50: 5.6 µM
Mus musculus [2]
  inhibition (INH): 46.9%
Coxsackievirus B3
  IC50: > 35 µM
[6]
  IC50: > 35 µM

## C=C1[C@H]2C[C@H]2[C@]2(C)CC(=O)C3=C(C)C(=O)O[C@@H]3[C@@H]12
[1]
  IC50: > 10 µM
Coxsackievirus B3
  IC50: > 35 µM
[6]
  IC50: > 35 µM

## C=C1[C@@H]2C[C@@H]2[C@@]2(C)C=C3OC(=O)C(C)=C3[C@@H](O)[C@H]12
[1]
  IC50: > 10 µM
Coxsackievirus B3
  IC50: > 35 µM
[6]
  IC50: > 35 µM

## COC(=O)CC1=CC[C@H]2[C@H](C[C@@H]1C)OC(=O)[C@H]2C
[1]
  IC50: > 10 µM
Coxsackievirus B3
  IC50: > 35 µM
[6]
  IC50: > 35 µM

## C[C@H]1C[C@@H]2OC(=O)[C@H](C)[C@H]2C=CC1=O
[1]
  IC50: > 10 µM
Coxsackievirus B3
  IC50: > 35 µM
[6]
  IC50: > 35 µM

## C[C@@H]1C(=O)O[C@H]2C[C@H](C)C(C(=O)O)=CC[C@@H]21
[1]
  IC50: > 10 µM
Coxsackievirus B3
  IC50: > 35 µM
[6]
  IC50: > 35 µM

## C[C@H]1C[C@@H]2OC(=O)[C@H](C)[C@H]2CC=C1C(=O)O
[1]
  IC50: > 10 µM
Coxsackievirus B3
  IC50: > 35 µM
[6]
  IC50: > 35 µM

## C[C@H]1C[C@@H]2OC(=O)[C@H](C)[C@H]2CC=C1C=O
[1]
  IC50: > 10 µM
Coxsackievirus B3
  IC50: > 35 µM
[6]
  IC50: > 35 µM

## C=C1C(=O)O[C@H]2C[C@H](C)C(C=O)=CC[C@H]12
[1]
  IC50: 3 µM
Mus musculus [2]
  inhibition (INH): <20%
Coxsackievirus B3
  IC50: 19.2 µM
[3]
  CC50: 69.3 µM
[4]
  selectivity ratio: 3.6
[5]
  CC50: 48.1 µM
[6]
  IC50: 6.4 µM
[7]
  selectivity ratio: 7.5

## COc1cc([C@H]2Oc3c(OC)cc(C(=O)[C@@H](O)CO)cc3[C@@H]2CO)ccc1O
[1]
  IC50: > 10 µM
Coxsackievirus B3
  IC50: > 35 µM
[6]
  IC50: > 35 µM

## COc1cc([C@@H]2Oc3c(OC)cc(C(=O)[C@H](O)CO)cc3[C@H]2CO)ccc1O
[1]
  IC50: > 10 µM
Coxsackievirus B3
  IC50: > 35 µM
[6]
  IC50: > 35 µM

## CC(O)CCC1=CC[C@H]2[C@@H](C[C@@H]1C)OC(=O)[C@@H]2C (stereo not given in full)
[1]
  IC50: 5.7 µM
Coxsackievirus B3
  IC50: > 35 µM
[6]
  IC50: > 35 µM

## CC(=O)/C=C/C1=CC[C@H]2[C@H](C[C@@H]1C)OC(=O)[C@@H]2C
[1]
  IC50: 3.7 µM
Mus musculus [2]
  inhibition (INH): <20%
Coxsackievirus B3
  IC50: > 35 µM
[6]
  IC50: > 35 µM

## CC(=O)CCC1=CC[C@H]2[C@H](C[C@@H]1C)OC(=O)[C@@H]2C
[1]
  IC50: > 10 µM
Mus musculus [2]
  inhibition (INH): <20%
Coxsackievirus B3
  IC50: 6.4 µM
[3]
  CC50: 77.6 µM
[4]
  selectivity ratio: 12.1
[6]
  IC50: > 35 µM

## CC(=O)/C=C/C1=CC[C@H]2[C@H](C[C@@H]1C)OC(=O)[C@H]2C
[1]
  IC50: > 10 µM
Coxsackievirus B3
  IC50: > 35 µM
[6]
  IC50: > 35 µM

## CC1=C2C[C@H]3[C@@]4(CO4)[C@H](O)C=C[C@]3(C)C[C@@H]2OC1=O
[1]
  IC50: > 10 µM
Coxsackievirus B3
  IC50: 19.2 µM
[3]
  CC50: 69.3 µM
[4]
  selectivity ratio: 3.6
[5]
  CC50: 100 µM
[6]
  IC50: 33.3 µM
[7]
  selectivity ratio: 3

## CC(=C/C(=O)O)/C=C/[C@]1(O)[C@@]2(C)CO[C@]1(C)C[C@@H](O)C2
[1]
  IC50: > 10 µM
Coxsackievirus B3
  IC50: > 35 µM
[6]
  IC50: > 35 µM

## CC(=C/C(=O)O)/C=C/[C@]1(O)[C@@]2(C)CO[C@]1(C)CC(=O)C2
[1]
  IC50: > 10 µM
Coxsackievirus B3
  IC50: > 35 µM
[6]
  IC50: > 35 µM

## COc1cc(C(O)C(CO)Oc2ccc(C(=O)O)cc2OC)ccc1O (stereo not given)
[1]
  IC50: > 10 µM
Coxsackievirus B3
  IC50: > 35 µM
[5]
  CC50: 100 µM
[6]
  IC50: 8.4 µM
[7]
  selectivity ratio: 11.9

## CCOC(=O)c1ccc(O)c(O)c1
[1]
  IC50: > 10 µM
Coxsackievirus B3
  IC50: 11.3 µM
[3]
  CC50: 23.1 µM
[4]
  selectivity ratio: 2.1
[6]
  IC50: > 35 µM

## C[C@@H]1C[C@H]2[C@@H]3CCC4=CC(=O)C=C[C@]4(C)[C@@]3(F)[C@@H](O)C[C@]2(C)[C@@]1(O)C(=O)CO [DEXAMETHASONE]
[1]
  IC50: 0.025 µM
Mus musculus [8]
  inhibition (INH): 70.5%

## CCOC(=O)/C=C/c1ccc(O)c(O)c1 [ETHYL CAFFEATE]
[1]
  IC50: 2.5 µM
Coxsackievirus B3
  IC50: > 35 µM
[5]
  CC50: 19.3 µM
[6]
  IC50: 3.7 µM
[7]
  selectivity ratio: 5.2

## C=C1CC=C[C@]2(C)C[C@]3(O)OC(=O)C(C)C3=C[C@@H]12 (stereo not given in full) [HYDROXYLINDESTENOLIDE]
[1]
  IC50: 3.9 µM
Mus musculus [2]
  inhibition (INH): 37.7%
Coxsackievirus B3
  IC50: > 35 µM
[6]
  IC50: > 35 µM

## CCOC(=O)C1=C[C@@H](OC(CC)CC)[C@H](NC(C)=O)[C@@H](N)C1 [OSELTAMIVIR]
[5]
  CC50: 3120 µM
[6]
  IC50: 2.7 µM
[7]
  selectivity ratio: 1140

## Cc1cc(CCCOc2c(C)cc(-c3noc(C(F)(F)F)n3)cc2C)on1 [PLECONARIL]
Coxsackievirus B3
  IC50: 0.0025 µM
[3]
  CC50: 40.5 µM
[4]
  selectivity ratio: 16200

## NC(=O)c1ncn([C@@H]2O[C@H](CO)[C@@H](O)[C@H]2O)n1 [RIBAVIRIN]
Coxsackievirus B3
  IC50: 1200 µM
[4]
  selectivity ratio: 6.8

Source: ChEMBL document CHEMBL3593156, “Bioactive Sesquiterpenes and Lignans from the Fruits of Xanthium sibiricum” (J Nat Prod, 2015)
